Consider one compound from ChEMBL document CHEMBL4371052, “Diarylcarbonates are a new class of deubiquitinating enzyme inhibitor” (Bioorg Med Chem Lett, 2019).

Series [1] deals with Ubiquitin carboxyl-terminal hydrolase 7 (Homo sapiens) (UniProt Q93009). The experiment in a line: Inhibition of USP7 in human MCF7 cells assessed as increase in p53 expression after 4 to 48 hrs by Western blot analysis. The class given is cell-based. In general terms: A western blot detects proteins with antibodies after separation by electrophoresis.
Sequence of Ubiquitin carboxyl-terminal hydrolase 7 (Homo sapiens) (Q93009 whole entry, looked up): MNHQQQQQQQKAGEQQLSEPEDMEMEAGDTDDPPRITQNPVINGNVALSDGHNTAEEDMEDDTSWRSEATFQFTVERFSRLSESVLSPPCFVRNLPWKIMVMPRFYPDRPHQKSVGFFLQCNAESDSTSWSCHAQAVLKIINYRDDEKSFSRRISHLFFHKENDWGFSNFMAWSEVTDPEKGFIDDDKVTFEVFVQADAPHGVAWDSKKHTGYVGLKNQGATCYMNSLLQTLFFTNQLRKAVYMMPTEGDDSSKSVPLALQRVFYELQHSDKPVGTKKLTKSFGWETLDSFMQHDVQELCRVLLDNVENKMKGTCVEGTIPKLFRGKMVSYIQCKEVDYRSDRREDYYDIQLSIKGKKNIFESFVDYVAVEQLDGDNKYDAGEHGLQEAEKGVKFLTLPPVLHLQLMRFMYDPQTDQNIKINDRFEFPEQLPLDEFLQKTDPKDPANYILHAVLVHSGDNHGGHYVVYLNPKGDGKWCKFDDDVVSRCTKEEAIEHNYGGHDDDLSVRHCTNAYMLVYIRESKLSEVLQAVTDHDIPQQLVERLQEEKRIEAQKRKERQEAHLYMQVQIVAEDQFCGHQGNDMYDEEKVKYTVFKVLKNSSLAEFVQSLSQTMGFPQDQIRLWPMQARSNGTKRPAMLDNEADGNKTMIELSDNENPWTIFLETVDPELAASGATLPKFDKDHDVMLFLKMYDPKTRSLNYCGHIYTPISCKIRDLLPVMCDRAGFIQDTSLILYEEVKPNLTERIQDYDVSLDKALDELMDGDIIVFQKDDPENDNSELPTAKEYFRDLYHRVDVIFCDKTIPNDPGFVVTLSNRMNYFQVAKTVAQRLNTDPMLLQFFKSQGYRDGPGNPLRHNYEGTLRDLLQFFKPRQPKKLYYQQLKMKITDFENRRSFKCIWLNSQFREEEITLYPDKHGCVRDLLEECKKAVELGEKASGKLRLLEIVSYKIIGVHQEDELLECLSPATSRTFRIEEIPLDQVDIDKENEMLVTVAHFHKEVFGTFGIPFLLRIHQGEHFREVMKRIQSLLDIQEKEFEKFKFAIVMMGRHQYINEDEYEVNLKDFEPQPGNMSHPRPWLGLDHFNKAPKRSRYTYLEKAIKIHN
Series [2] deals with T1, Ubiquitin carboxyl-terminal hydrolase isozyme L3 (Homo sapiens) (UniProt P15374).
T1 sequence (whole entry): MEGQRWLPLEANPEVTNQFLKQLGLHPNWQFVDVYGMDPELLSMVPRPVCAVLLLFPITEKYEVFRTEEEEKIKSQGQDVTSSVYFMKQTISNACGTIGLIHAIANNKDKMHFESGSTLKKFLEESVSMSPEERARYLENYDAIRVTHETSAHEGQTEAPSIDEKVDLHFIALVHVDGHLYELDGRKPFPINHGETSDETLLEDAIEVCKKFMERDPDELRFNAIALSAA
Kind of series: Inhibition of UCHL3 in HEK293T cell lysates at 25 uM using HA-tagged vinyl-sulfone as substrate preincubated for 19 to 60 mins followed by substrate addition and measured after 19 to 25 mins by Western blot analysis. The class given is subcellular. The following applies: Lysate.

The target of series [3] is Pancreatic elastase (Sus scrofa) (UniProt P08419+P00772). Kind of series: Inhibition of porcine pancreatic elastase. The class given is protein assay.
In series [4] the target is Ubiquitin carboxyl-terminal hydrolase 9X (Homo sapiens) (UniProt Q93008). Kind of series: Inhibition of USP9x in HEK293T cell lysates assessed as enzyme recovery at 250 uM using HA-tagged vinyl-sulfone as substrate preincubated for 40 mins followed by 10-fold dilution and subsequent substrate addition measured up to 2 hrs by Western blot analysis. The class given is subcellular. The following applies: Lysate.
Sequence of Ubiquitin carboxyl-terminal hydrolase 9X (Homo sapiens) (Q93008 whole entry, the tested form may be a part): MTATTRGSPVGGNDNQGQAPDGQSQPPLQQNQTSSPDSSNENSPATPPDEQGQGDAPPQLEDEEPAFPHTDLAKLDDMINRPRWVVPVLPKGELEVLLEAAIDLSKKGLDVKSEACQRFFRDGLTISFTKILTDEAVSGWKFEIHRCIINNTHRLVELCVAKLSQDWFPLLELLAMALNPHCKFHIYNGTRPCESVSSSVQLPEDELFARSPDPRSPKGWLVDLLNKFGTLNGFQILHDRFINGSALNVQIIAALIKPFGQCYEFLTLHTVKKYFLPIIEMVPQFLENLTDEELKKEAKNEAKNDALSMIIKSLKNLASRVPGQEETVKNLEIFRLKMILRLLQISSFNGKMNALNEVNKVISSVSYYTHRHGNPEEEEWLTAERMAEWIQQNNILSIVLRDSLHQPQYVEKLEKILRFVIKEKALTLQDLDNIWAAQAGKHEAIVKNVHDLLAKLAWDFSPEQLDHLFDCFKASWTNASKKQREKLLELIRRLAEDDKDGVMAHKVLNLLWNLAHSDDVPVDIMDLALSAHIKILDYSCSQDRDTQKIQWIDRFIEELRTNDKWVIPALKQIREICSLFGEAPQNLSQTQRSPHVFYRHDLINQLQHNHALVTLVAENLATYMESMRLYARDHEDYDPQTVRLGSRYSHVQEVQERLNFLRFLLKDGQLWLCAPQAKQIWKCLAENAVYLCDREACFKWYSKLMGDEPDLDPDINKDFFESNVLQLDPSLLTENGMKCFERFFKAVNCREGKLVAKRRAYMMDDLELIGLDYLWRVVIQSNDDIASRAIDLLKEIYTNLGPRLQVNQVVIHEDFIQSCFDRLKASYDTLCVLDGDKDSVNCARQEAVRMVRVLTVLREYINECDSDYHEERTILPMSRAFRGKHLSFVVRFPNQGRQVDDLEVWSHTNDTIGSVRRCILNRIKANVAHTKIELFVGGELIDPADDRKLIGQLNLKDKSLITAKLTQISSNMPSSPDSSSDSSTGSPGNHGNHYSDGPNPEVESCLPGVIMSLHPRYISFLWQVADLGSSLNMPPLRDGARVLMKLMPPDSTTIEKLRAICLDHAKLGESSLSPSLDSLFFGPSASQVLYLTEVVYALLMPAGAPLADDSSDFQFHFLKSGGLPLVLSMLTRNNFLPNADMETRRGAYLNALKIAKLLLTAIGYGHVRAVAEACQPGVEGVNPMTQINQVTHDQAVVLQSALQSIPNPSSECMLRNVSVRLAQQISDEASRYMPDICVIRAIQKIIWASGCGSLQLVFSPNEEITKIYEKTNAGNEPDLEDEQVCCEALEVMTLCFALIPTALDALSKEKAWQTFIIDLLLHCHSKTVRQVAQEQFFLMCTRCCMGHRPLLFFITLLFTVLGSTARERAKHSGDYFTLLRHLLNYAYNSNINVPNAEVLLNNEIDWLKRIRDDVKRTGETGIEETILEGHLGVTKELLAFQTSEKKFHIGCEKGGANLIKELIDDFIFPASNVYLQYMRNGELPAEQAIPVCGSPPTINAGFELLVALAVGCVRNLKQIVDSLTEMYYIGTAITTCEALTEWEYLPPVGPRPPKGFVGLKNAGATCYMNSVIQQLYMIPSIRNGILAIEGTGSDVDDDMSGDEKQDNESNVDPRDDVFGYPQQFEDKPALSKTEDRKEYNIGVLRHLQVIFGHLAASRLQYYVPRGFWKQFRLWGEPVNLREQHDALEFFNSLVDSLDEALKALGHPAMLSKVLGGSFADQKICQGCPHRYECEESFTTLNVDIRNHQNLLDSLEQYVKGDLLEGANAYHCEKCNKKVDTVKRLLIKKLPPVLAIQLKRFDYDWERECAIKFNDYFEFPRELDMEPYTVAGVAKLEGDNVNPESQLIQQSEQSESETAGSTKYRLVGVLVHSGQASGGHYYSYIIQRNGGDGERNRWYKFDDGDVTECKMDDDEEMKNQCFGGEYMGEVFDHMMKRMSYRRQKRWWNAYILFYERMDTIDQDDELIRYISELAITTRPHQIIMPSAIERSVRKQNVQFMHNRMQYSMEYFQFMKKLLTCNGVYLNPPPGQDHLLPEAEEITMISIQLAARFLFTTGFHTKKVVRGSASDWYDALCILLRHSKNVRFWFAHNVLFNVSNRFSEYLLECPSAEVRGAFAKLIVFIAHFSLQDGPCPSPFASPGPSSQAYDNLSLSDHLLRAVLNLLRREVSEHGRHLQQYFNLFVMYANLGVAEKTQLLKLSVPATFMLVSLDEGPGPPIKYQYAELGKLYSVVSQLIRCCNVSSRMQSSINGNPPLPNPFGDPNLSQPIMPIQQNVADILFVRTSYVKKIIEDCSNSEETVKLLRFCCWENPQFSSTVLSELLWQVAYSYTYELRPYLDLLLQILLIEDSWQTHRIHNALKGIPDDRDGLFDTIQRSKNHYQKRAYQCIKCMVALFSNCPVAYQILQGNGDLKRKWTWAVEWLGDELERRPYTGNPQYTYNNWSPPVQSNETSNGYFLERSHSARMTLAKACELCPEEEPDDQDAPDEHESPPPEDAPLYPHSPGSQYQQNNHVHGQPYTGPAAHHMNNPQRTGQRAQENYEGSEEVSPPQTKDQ

Series [5] deals with Ubiquitin carboxyl-terminal hydrolase 7 (Homo sapiens) (UniProt Q93009). The experiment in a line: Inhibition of USP7 in human MCF7 cells assessed as increase in p53 expression at 25 uM after 4 hrs by Western blot analysis. The class given is cell-based. In a few lines: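 MCF7 cells treated with compound for 4 h. Mdm2, p53 and p21 levels were determined by immunoblotting.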

The nature of series [6]: Inhibition of deubiquitinase in HEK293T cells expressing N-terminal HA-tagged ubiquitin assessed as stabilization of HMW-Ub proteins after 2 hrs by Western blot analysis. The series is classed as cell-based, Homo sapiens.
Series [7] has as its target Ubiquitin carboxyl-terminal hydrolase 7 (Homo sapiens) (UniProt Q93009). Kind of series: Inhibition of USP7 in HEK293T cell lysates assessed as enzyme recovery at 250 uM using HA-tagged vinyl-sulfone as substrate […] followed by 10-fold dilution and subsequent substrate addition measured up to 2 hrs by Western blot analysis. The series is classed as subcellular. As to conditions: Lysate.

Series [8] deals with Ubiquitin carboxyl-terminal hydrolase 9X (Homo sapiens) (UniProt Q93008). Kind of series: Inhibition of USP9x in HEK293T cell lysates at 25 uM using HA-tagged vinyl-sulfone as substrate preincubated for 19 to 60 mins followed by substrate addition and measured after 19 to 25 mins by Western blot analysis. The series is classed as subcellular. As to conditions: Lysate.
Series [9] has as its target Ubiquitin carboxyl-terminal hydrolase isozyme L1 (Homo sapiens) (UniProt P09936). Kind of series: Inhibition of UCHL1 in HEK293T cell lysates at 25 uM using HA-tagged vinyl-sulfone as substrate measured after 2 to 30 mins by Western blot analysis. As to conditions: Lysate. The series is classed as subcellular. The method, boiled down:
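HEK 293T lysate (1.5 mg/ml) given compound (25 μM) or DMSO at the same time as HA-Ub-VS (1.5 μM). Aliquots withdrawn over time were run on SDS-PAGE and immunoblotted for HA.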

Series [10] deals with K562. The experiment in a line: Cell cycle arrest in human K562 cells assessed as increase in accumulation at sub G1-phase after 24 hrs by propidium iodide staining based flow cytometry. The class given is functional. The method, boiled down:
(§1)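 K562 cells exposed to compound for 24 h, then analysed for cell cycle by FACS. Sub-G1 cells were counted as apoptotic, with the G1 fraction reported separately.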

Series [11] has as its target Ubiquitin carboxyl-terminal hydrolase 9X (Homo sapiens) (UniProt Q93008). The experiment in a line: Inhibition of recombinant His6-tagged USP9x catalytic domain (unknown origin) assessed as association constant using Ub-AMC as substrate by fluorescence assay.
In series [12] the target is Ubiquitin carboxyl-terminal hydrolase 7 (Homo sapiens) (UniProt Q93009). Kind of series: Inhibition of USP7 in HEK293T cell lysates assessed as ratio of HA-Ub-VS modified USP7 to total USP7 at 100 uM using HA-Ub vinyl-sulfone as substrate preincubated for 19 to 60 mins followed by substrate addition and measured after 19 to 25 mins by Western blot analysis (reference value: 0.5). The series is classed as subcellular. As to conditions: Lysate. In a few lines: (§2)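 HEK 293T lysate incubated with compound, then treated with HA-Ub-VS. Samples were run on SDS-PAGE and blotted with anti-USP7, and the probe-modified USP7 band was distinguished from unmodified USP7.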

Series [13] concerns the target Trypsin (Homo sapiens, UniProt P07477+P07478+P35030). The experiment in a line: Substrate activity at trypsin (unknown origin) by Michaelis-Menten plot analysis. The class given is ADME, protein assay. The method, boiled down:
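Diarylcarbonate hydrolysis by chymotrypsin or trypsin measured across substrate concentrations; velocity versus substrate concentration fit for Km and kcat.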

In series [14] the target is Ubiquitin carboxyl-terminal hydrolase 7 (Homo sapiens) (UniProt Q93009). The experiment in a line: Inhibition of USP7 in HEK293T cell lysates at 25 uM using HA-tagged vinyl-sulfone as substrate preincubated for 19 to 60 mins followed by substrate addition and measured after 19 to 25 mins by Western blot analysis. The series is classed as subcellular. As to conditions: Lysate.

Series [15] shares this target. The experiment in a line: Inhibition of USP7 in human MCF7 cells assessed as accumulation of K48-Ub protein at 50 uM after 4 hrs by Western blot analysis. The series is classed as cell-based. The method, boiled down: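 MCF7 cells exposed to 50 μM compound for 4 h. K48-linked ubiquitin chains were detected by immunoblot.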
The test system of series [16] is K562. The experiment in a line: Inhibition of deubiquitinase in human K562 cells assessed as accumulation of K48-linked HMW-Ub protein at 50 uM measured after 2 hrs by Western blot analysis. The series is classed as cell-based. In a few lines:
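K562 cells exposed to compound at 50 μM for 2 h; K48-linked ubiquitin accumulation read by immunoblotting.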

Series [17] has as its system K562. The experiment in a line: Cell cycle arrest in human K562 cells assessed as increase in accumulation at G1-phase after 24 hrs by propidium iodide staining based flow cytometry. The class given is functional. In a few lines: as §1
The target of series [18] is Ubiquitin carboxyl-terminal hydrolase 7 (Homo sapiens) (UniProt Q93009). The experiment in a line: Inhibition of USP7 in HEK293T cell lysates assessed as ratio of HA-Ub-VS modified USP7 to total USP7 at 50 uM using HA-Ub vinyl-sulfone as substrate preincubated for 19 to 60 mins followed by substrate addition and measured after 19 to 25 mins by Western blot analysis (reference value: 0.5). The class given is subcellular. As to conditions: Lysate. The method, boiled down:
as §2

For series [19], the target named is T1, Ubiquitin carboxyl-terminal hydrolase isozyme L3 (Homo sapiens). Kind of series: Inhibition of UCHL3 in HEK293T cell lysates assessed as enzyme recovery at 250 uM using HA-tagged vinyl-sulfone as substrate […] followed by 10-fold dilution and subsequent substrate addition measured within 15 mins by Western blot analysis. The series is classed as subcellular. As to conditions: Lysate.

Series [20] addresses Ubiquitin carboxyl-terminal hydrolase 9X (Homo sapiens) (UniProt Q93008). The experiment in a line: Inhibition of USP9x in human K562 cells assessed as decrease in Bcr-Abl expression at 50 uM measured after 4 hrs in presence of proteasome inhibitor bortezomib by Western blot analysis. The class given is cell-based. The method, boiled down: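 K562 cells treated with 50 μM compound with or without bortezomib (6 μM) for 4 h. Lysates were sonicated in SDS, and Bcr-Abl was measured by anti-Abl immunoblot with quantitation.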

The pEC50 is the EC50 on a negative log10 scale, so that one unit is a factor of ten. Broadly, the Km is the substrate concentration at which the rate is half of its maximum.

pEC50: −log10 of the molar value. Activity calls are given as the source filed them. The rule behind the calls is not given here.

Sequence of Ubiquitin carboxyl-terminal hydrolase isozyme L1 (Homo sapiens) (P09936 whole entry, looked up): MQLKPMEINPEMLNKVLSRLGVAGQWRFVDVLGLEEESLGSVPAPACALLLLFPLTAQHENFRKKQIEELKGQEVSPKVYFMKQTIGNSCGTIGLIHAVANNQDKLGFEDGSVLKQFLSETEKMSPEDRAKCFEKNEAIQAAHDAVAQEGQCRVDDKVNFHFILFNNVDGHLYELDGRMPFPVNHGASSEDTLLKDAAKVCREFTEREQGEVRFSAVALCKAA

On to `NCc1ccc(OC(=O)Oc2ccc3ccccc3c2)cc1`, for which the result in series [1] and in series [5] was Active. Besides, the inhibition result in series [2], in series [3], in [4], in series [7] and in [9] was “inactive” each time. In [6], the pEC50 was 4.70. Also, the inhibition entry in [8], in series [14], in series [15], in series [16], in [19] and in series [20] was “Active” throughout. Moreover, the Activity result in series [10] and in series [17] was “Dose-dependent effect” in each case. In addition, the K in [11] amounted to 49 M⁻¹ s⁻¹. The Ratio in [12] is 0.3; in series [18], 0.4. This compound registered a Kcat in [13] of 0.02 s⁻¹. Besides, the Km in [13] (trypsin (isolated enzyme, unknown origin)) amounted to 1 µM.
